Test results: ChEMBL document CHEMBL3856209, “Novel pyrazolopyridine derivatives as potential angiogenesis inhibitors: Synthesis, biological evaluation and transcriptome-based mechanistic analysis” (Eur J Med Chem, 2016)
Active and inactive are the calls of the source.

Tests used:
HUVEC [1] = test: Effect on TAOK1 gene expression in serum-starved HUVEC after 24 hrs by microarray analysis relative to control; format: functional, Homo sapiens
HUVEC [2] = test: Effect on RETSAT gene expression in serum-starved HUVEC after 24 hrs by microarray analysis relative to control; format: functional, Homo sapiens
HUVEC [3] = test: Effect on GANAB gene expression in serum-starved HUVEC after 24 hrs by microarray analysis relative to control; format: functional, Homo sapiens
How it was run: (§1)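 Confluent, serum-starved HUVEC (pooled from 3–5 donors, passage ≤4) treated with 2 μM compound or vehicle with 2.5% FBS for 6 h or 24 h. Total RNA hybridized to Illumina Human-HT12 arrays. Data were background-corrected, vst-transformed and rsn-normalized. Hits called by moderated paired t-test versus DMSO-treated cells, p < 0.05 and log2 fold change >|0.5|.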

HUVEC [4] = test: Effect on RHOB gene expression in serum-starved HUVEC after 6 hrs by microarray analysis relative to control; format: functional, Homo sapiens
HUVEC [5] = test: Effect on ASPM gene expression in serum-starved HUVEC after 6 hrs by microarray analysis relative to control; format: functional, Homo sapiens
How it was run: (§2)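 Serum-starved confluent HUVEC treated with 2 μM compound or DMSO in 2.5% FBS for 6 h or 24 h; RNA hybridized to Illumina Human-HT12 arrays. Data background-corrected, vst-transformed and rsn-normalized. Differential probes called by moderated paired t-test (limma) at p < 0.05 and log2 fold change >|0.5| vs DMSO.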

HUVEC [6] = test: Effect on CKS2 gene expression in serum-starved HUVEC after 24 hrs by microarray analysis relative to control; format: functional, Homo sapiens; how it was run: as §1
HUVEC [7] = test: Effect on CKS1B gene expression in serum-starved HUVEC after 6 hrs by microarray analysis relative to control; format: functional, Homo sapiens; how it was run: as §2
HUVEC [8] = test: Effect on MBNL2 gene expression in serum-starved HUVEC after 6 hrs by microarray analysis relative to control; format: functional, Homo sapiens
How it was run: (§3)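 Serum-starved confluent HUVEC (pooled from 3–5 donors, passage ≤4) were treated with 2 μM compound or vehicle in 2.5% FBS for 6 h or 24 h, and total RNA was isolated. Hybridization was on Illumina Human-HT12. Data were processed with bgAdjust, vst and rsn normalization. Changes versus DMSO were called by moderated paired t-test at p < 0.05 and |log2 fold change| > 0.5.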

HUVEC [9] = test: Effect on RNU1-1 gene expression in serum-starved HUVEC after 6 hrs by microarray analysis relative to control; format: functional, Homo sapiens
HUVEC [10] = test: Effect on EMCN gene expression in serum-starved HUVEC after 24 hrs by microarray analysis relative to control; format: functional, Homo sapiens
How it was run: (§4)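 Confluent serum-starved HUVEC (primary, pooled from 3–5 donors, passage ≤4) treated with 2 μM compound or DMSO vehicle in 2.5% FBS for 6 h or 24 h. Total RNA hybridized to Illumina Human-HT12 arrays, background-corrected, vst-transformed and rsn-normalized. Differential expression versus DMSO by moderated paired t-test (p < 0.05, |log2 fold change| > 0.5).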

HUVEC [11] = test: Effect on PODXL gene expression in serum-starved HUVEC after 24 hrs by microarray analysis relative to control; format: functional, Homo sapiens; how it was run: as §3
HUVEC [12] = test: Effect on SMC4 gene expression in serum-starved HUVEC after 6 hrs by microarray analysis relative to control; format: functional, Homo sapiens
HUVEC [13] = test: Effect on ESM1 gene expression in serum-starved HUVEC after 24 hrs by microarray analysis relative to control; format: functional, Homo sapiens; how it was run: as §4
[14] = Downregulation of HMOX1 gene expression in serum-starved HUVEC at 2 uM after 24 hrs by qRT-PCR analysis; format: functional, cell-based; settings: Homo sapiens
How it was run: (§5)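 Serum-starved confluent HUVEC treated with 2 μM compound or vehicle in 2.5% FBS for 24 h. Total RNA isolated and qRT-PCR run in triplicate (95 °C 5 min; 40 cycles of 95 °C 5 s, 58 °C 20 s, 72 °C 5 s), normalized to RPS18S. Fold change vs control, n = 3.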

[15] = Upregulation of SQLE gene expression in serum-starved HUVEC at 2 uM after 24 hrs by qRT-PCR analysis; format: functional, cell-based; settings: Homo sapiens
HUVEC [16] = test: Effect on GRPEL2 gene expression in serum-starved HUVEC after 6 hrs by microarray analysis relative to control; format: functional, Homo sapiens; how it was run: as §1
HUVEC [17] = test: Effect on ACACA gene expression in serum-starved HUVEC after 6 hrs by microarray analysis relative to control; format: functional, Homo sapiens; how it was run: as §2
HUVEC [18] = test: Effect on CD14 gene expression in serum-starved HUVEC after 6 hrs by microarray analysis relative to control; format: functional, Homo sapiens; how it was run: as §4
[19] = Upregulation of MSMO1 gene expression in serum-starved HUVEC at 2 uM after 24 hrs by qRT-PCR analysis; format: functional, cell-based; settings: Homo sapiens
HUVEC [20] = test: Effect on CDCA5 gene expression in serum-starved HUVEC after 6 hrs by microarray analysis relative to control; format: functional, Homo sapiens; how it was run: as §2
HUVEC [21] = test: Effect on KIF4A gene expression in serum-starved HUVEC after 6 hrs by microarray analysis relative to control; format: functional, Homo sapiens
HUVEC [22] = test: Effect on TUBB4B gene expression in serum-starved HUVEC after 6 hrs by microarray analysis relative to control; format: functional, Homo sapiens
HUVEC [23] = test: Effect on HMGCR gene expression in serum-starved HUVEC after 6 hrs by microarray analysis relative to control; format: functional, Homo sapiens; how it was run: as §1
HUVEC [24] = test: Effect on HAVCR2 gene expression in serum-starved HUVEC after 6 hrs by microarray analysis relative to control; format: functional, Homo sapiens; how it was run: as §4
HUVEC [25] = test: Effect on HLA-DRA gene expression in serum-starved HUVEC after 6 hrs by microarray analysis relative to control; format: functional, Homo sapiens
HUVEC [26] = test: Effect on PALD1 gene expression in serum-starved HUVEC after 24 hrs by microarray analysis relative to control; format: functional, Homo sapiens; how it was run: as §3
HUVEC [27] = test: Effect on COL4A3BP gene expression in serum-starved HUVEC after 24 hrs by microarray analysis relative to control; format: functional, Homo sapiens; how it was run: as §4
HUVEC [28] = test: Effect on MYLIP gene expression in serum-starved HUVEC after 6 hrs by microarray analysis relative to control; format: functional, Homo sapiens
HUVEC [29] = test: Effect on PCYT2 gene expression in serum-starved HUVEC after 24 hrs by microarray analysis relative to control; format: functional, Homo sapiens
HUVEC [30] = test: Effect on CTSH gene expression in serum-starved HUVEC after 6 hrs by microarray analysis relative to control; format: functional, Homo sapiens; how it was run: as §1
HUVEC [31] = test: Effect on FAM198B gene expression in serum-starved HUVEC after 6 hrs by microarray analysis relative to control; format: functional, Homo sapiens; how it was run: as §4
[32] = Downregulation of CCNA2 gene expression in serum-starved HUVEC at 2 uM after 24 hrs by qRT-PCR analysis; format: functional, cell-based; settings: Homo sapiens; how it was run: as §5
HUVEC [33] = test: Effect on CENPW gene expression in serum-starved HUVEC after 24 hrs by microarray analysis relative to control; format: functional, Homo sapiens
How it was run: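 Serum-starved confluent HUVEC (primary, pooled from 3–5 donors, passage ≤4) treated with 2 μM test compound or DMSO vehicle (working dilutions ≤0.1% v/v) in presence of 2.5% FBS for 6 h or 24 h; total RNA hybridized to Illumina Human-HT12 arrays; background correction, vst, rsn normalization; moderated paired t-test versus DMSO, thresholds p < 0.05 and log2 fold change >|0.5|.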

HUVEC [34] = test: Effect on GLIPR1 gene expression in serum-starved HUVEC after 6 hrs by microarray analysis relative to control; format: functional, Homo sapiens; how it was run: as §1
HUVEC [35] = test: Effect on CCNA2 gene expression in serum-starved HUVEC after 6 hrs by microarray analysis relative to control; format: functional, Homo sapiens; how it was run: as §2

COc1ccc(Cn2nc(-c3ccccc3)c3cc(Nc4ccc(N5CCN(C)CC5)cc4)nc(N4CCNCC4)c32)cc1
log2FC (HUVEC [1]): 0.6142 | log2FC (HUVEC [2]): -0.5409 | log2FC (HUVEC [3]): -0.5222

COc1ccc(Cn2nc(-c3ccccc3)c3cc(Cl)nc(N4CCNCC4)c32)cc1
log2FC (HUVEC [4]): -0.225 | fold change (FC) (HUVEC [5]): 0.1684 | log2FC (HUVEC [6]): -0.5724 | log2FC (HUVEC [7]): -0.0514 | log2FC (HUVEC [8]): 0.2488

COc1ccc(Cn2nc(-c3ccccc3)c3cc(Nc4ccc(N5CCN(C)CC5)cc4)nc(N4CCN(C)CC4)c32)cc1
fold change (FC) (HUVEC [9]): -0.6255 | fold change (FC) (HUVEC [10]): 0.5299 | log2FC (HUVEC [11]): 0.6696 | fold change (FC) (HUVEC [12]): 0.0208 | fold change (FC) (HUVEC [13]): 0.8252 | Activity [14]: Active | Activity [15]: Active | fold change (FC) (HUVEC [16]): 0.2207 | fold change (FC) (HUVEC [17]): 0.1305 | fold change (FC) (HUVEC [18]): 1.7643 | Activity [19]: Active | fold change (FC) (HUVEC [20]): 0.0694 | fold change (FC) (HUVEC [21]): 0.0285 | fold change (FC) (HUVEC [22]): -0.206 | fold change (FC) (HUVEC [23]): 1.0317 | fold change (FC) (HUVEC [24]): 0.9139 | fold change (FC) (HUVEC [25]): 0.8911 | log2FC (HUVEC [26]): 0.5892 | fold change (FC) (HUVEC [27]): -0.1456 | fold change (FC) (HUVEC [28]): -0.5593 | log2FC (HUVEC [29]): 0.5377 | fold change (FC) (HUVEC [30]): 0.4595 | fold change (FC) (HUVEC [31]): 0.7445 | Activity [32]: Active | fold change (FC) (HUVEC [33]): -0.5146 | fold change (FC) (HUVEC [34]): 0.1533 | log2FC (HUVEC [35]): -0.1788
